Experimental data as given in ChEMBL document CHEMBL5705901, “Exploiting selective BCL-2 family inhibitors to dissect cell survival dependencies and define improved strategies for cancer therapy” (Sci Transl Med, 2015).

Columns and labels:
MV4-11 = experiment: Antiproliferative activity against human MV4-11 assessed as reduction in cell viability incubated for 48 hrs by CellTiter-Glo cell vaibility assay; format: functional, cell-based; settings: MV4-11, 48 h
Outline: (§1)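 Tumour cell lines (SCLC panel and AML panel) exposed to increasing concentrations for 48 hours, then cell viability measured. Cell-killing EC50 taken from the concentration-response.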

MOLM-13 = experiment: Antiproliferative activity against human MOLM-13 assessed as reduction in cell viability incubated for 48 hrs by CellTiter-Glo cell vaibility assay; format: functional, cell-based; settings: MOLM-13, 48 h; outline: as §1
HEL = experiment: Antiproliferative activity against human HEL harboring JAK2 V617F mutant assessed as reduction in cell viability incubated for 48 hrs by CellTiter-Glo cell vaibility assay; format: functional, cell-based; outline: as §1
HL-60 = experiment: Antiproliferative activity against human HL-60 assessed as reduction in cell viability incubated for 48 hrs by CellTiter-Glo cell vaibility assay; format: functional, cell-based; settings: HL-60, 48 h; outline: as §1
[1] = Antiproliferative activity against human NCI-H847 assessed as reduction in cell viability incubated for 48 hrs by CellTiter-Glo cell vaibility assay; format: functional, cell-based; settings: NCI-H847, 48 h; outline: as §1
OCI-AML-3 = experiment: Antiproliferative activity against human OCI-AML-3 assessed as reduction in cell viability incubated for 48 hrs by CellTiter-Glo cell vaibility assay; format: functional, cell-based; settings: OCI-AML-3, 48 h; outline: as §1
NCI-H69 = experiment: Antiproliferative activity against human NCI-H69 assessed as reduction in cell viability incubated for 48 hrs by CellTiter-Glo cell vaibility assay; format: functional, cell-based; settings: NCI-H69, 48 h; outline: as §1
THP-1 = experiment: Antiproliferative activity against human THP-1 assessed as reduction in cell viability incubated for 48 hrs by CellTiter-Glo cell vaibility assay; format: functional, cell-based; settings: THP-1, 48 h; outline: as §1
NCI-H345 = experiment: Antiproliferative activity against human NCI-H345 assessed as reduction in cell viability incubated for 48 hrs by CellTiter-Glo cell vaibility assay; format: functional, cell-based; settings: NCI-H345, 48 h; outline: as §1
[2] = Inhibition of granulocyte colony formation in human bone marrow cells at 0.1 to 20 uM incubated for 14 to 16 days in presence of docetaxel by light microscopic analysis; format: toxicity, cell-based; settings: bone marrow cell, dose lower 0.1 µM, time lower 14 day, dose upper 20 µM, time upper 16 day
Outline: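 Human bone marrow granulocyte colony-forming assay in semisolid medium, increasing inhibitor concentrations ± 5 nM docetaxel; colonies counted by light microscopy after 14 days; triplicate means with SD; combinations compared with docetaxel alone by Student's t test.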

MOLT-4 = experiment: Antiproliferative activity against Bcl-xl dependent human MOLT-4 cells assessed as reduction in cell viability by measuring effect concentration by CellTiter-Glo reagent based assay; format: functional
NCI-H1048 = experiment: Antiproliferative activity against human NCI-H1048 assessed as reduction in cell viability incubated for 48 hrs by CellTiter-Glo cell vaibility assay; format: functional, cell-based; settings: NCI-H1048, 48 h; outline: as §1
SIG-M5 = experiment: Antiproliferative activity against human SIG-M5 assessed as reduction in cell viability incubated for 48 hrs by CellTiter-Glo cell vaibility assay; format: functional, cell-based; settings: SIG-M5, 48 h; outline: as §1
SKM-1 = experiment: Antiproliferative activity against human SKM-1 assessed as reduction in cell viability incubated for 48 hrs by CellTiter-Glo cell vaibility assay; format: functional, cell-based; settings: SKM-1, 48 h; outline: as §1
[3] = Antiproliferative activity against human PL-21 assessed as reduction in cell viability incubated for 48 hrs by CellTiter-Glo cell vaibility assay; format: functional, cell-based; settings: PL-21, 48 h; outline: as §1
NCI-H187 = experiment: Antiproliferative activity against human NCI-H187 assessed as reduction in cell viability incubated for 48 hrs by CellTiter-Glo cell vaibility assay; format: functional, cell-based; settings: NCI-H187, 48 h; outline: as §1
[4] = target: Induced myeloid leukemia cell differentiation protein Mcl-1 (Homo sapiens, UniProt Q07820); experiment: Binding affinity to MCL-1 (unknown origin) assessed as dissociation constant incubated for 1 hrs by TR-FRET assay
SET-2 = experiment: Antiproliferative activity against human SET2 harboring JAK2 V617F mutant assessed as reduction in cell viability incubated for 48 hrs by CellTiter-Glo cell vaibility assay; format: functional, cell-based; settings: SET-2, 48 h; outline: as §1
[5] = Antiproliferative activity against human ME-1 assessed as reduction in cell viability incubated for 48 hrs by CellTiter-Glo cell vaibility assay; format: functional, cell-based; settings: ME-1, 48 h; outline: as §1
[6] = Antiproliferative activity against human OCI-M1 assessed as reduction in cell viability incubated for 48 hrs by CellTiter-Glo cell vaibility assay; format: functional, cell-based; settings: OCI-M1, 48 h; outline: as §1
DMS-79 = experiment: Antiproliferative activity against human DMS 79 assessed as reduction in cell viability incubated for 48 hrs by CellTiter-Glo cell vaibility assay; format: functional, cell-based; settings: DMS-79, 48 h; outline: as §1
NCI-H446 = experiment: Antiproliferative activity against human NCI-H446 assessed as reduction in cell viability incubated for 48 hrs by CellTiter-Glo cell vaibility assay; format: functional, cell-based; settings: NCI-H446, 48 h; outline: as §1
NOMO-1 = experiment: Antiproliferative activity against human NOMO-1 assessed as reduction in cell viability incubated for 48 hrs by CellTiter-Glo cell vaibility assay; format: functional, cell-based; settings: NOMO-1, 48 h; outline: as §1
EOL1 = experiment: Antiproliferative activity against human EOL1 assessed as reduction in cell viability incubated for 48 hrs by CellTiter-Glo cell vaibility assay; format: functional, cell-based; settings: EOL1, 48 h; outline: as §1
[7] = Antiproliferative activity against human MOLM16 assessed as reduction in cell viability incubated for 48 hrs by CellTiter-Glo cell vaibility assay; format: functional, cell-based, MOLM-16; settings: MOLM16, 48 h; outline: as §1
NCI-H211 = experiment: Antiproliferative activity against human NCI-H211 assessed as reduction in cell viability incubated for 48 hrs by CellTiter-Glo cell vaibility assay; format: functional, cell-based; settings: NCI-H211, 48 h; outline: as §1
NCI-H1836 = experiment: Antiproliferative activity against human NCI-H1836 assessed as reduction in cell viability incubated for 48 hrs by CellTiter-Glo cell vaibility assay; format: functional, cell-based; settings: NCI-H1836, 48 h; outline: as §1
NCI-H1417 = experiment: Antiproliferative activity against human NCI-H1417 assessed as reduction in cell viability incubated for 48 hrs by CellTiter-Glo cell vaibility assay; format: functional, cell-based; settings: NCI-H1417, 48 h; outline: as §1
OCI-AML-5 = experiment: Antiproliferative activity against human OCI-AML5 assessed as reduction in cell viability incubated for 48 hrs by CellTiter-Glo cell vaibility assay; format: functional, cell-based; settings: OCI-AML-5, 48 h; outline: as §1
[8] = Antiproliferative activity against human UKE-1 harboring JAK2 V617F mutant assessed as reduction in cell viability incubated for 48 hrs by CellTiter-Glo cell vaibility assay; format: functional, cell-based; settings: UKE1, 48 h; outline: as §1
OCI-AML2 = experiment: Antiproliferative activity against human OCI-AML2 assessed as reduction in cell viability incubated for 48 hrs by CellTiter-Glo cell vaibility assay; format: functional, cell-based; settings: OCI-AML2, 48 h; outline: as §1
[9] = Antiproliferative activity against human HNT-34 assessed as reduction in cell viability incubated for 48 hrs by CellTiter-Glo cell vaibility assay; format: functional, cell-based; settings: HNT-34, 48 h; outline: as §1
NCI-H889 = experiment: Antiproliferative activity against human NCI-H889 assessed as reduction in cell viability incubated for 48 hrs by CellTiter-Glo cell vaibility assay; format: functional, cell-based; settings: NCI-H889, 48 h; outline: as §1
KG-1 = experiment: Antiproliferative activity against human KG-1 assessed as reduction in cell viability incubated for 48 hrs by CellTiter-Glo cell vaibility assay; format: functional, cell-based; settings: KG-1, 48 h; outline: as §1
[10] = Antiproliferative activity against human OCI-M2 assessed as reduction in cell viability incubated for 48 hrs by CellTiter-Glo cell vaibility assay; format: functional, cell-based; settings: OCI-M2, 48 h; outline: as §1
ML-2 = experiment: Antiproliferative activity against human ML-2 assessed as reduction in cell viability incubated for 48 hrs by CellTiter-Glo cell vaibility assay; format: functional, cell-based; settings: ML-2, 48 h; outline: as §1
GDM-1 = experiment: Antiproliferative activity against human GDM-1 assessed as reduction in cell viability incubated for 48 hrs by CellTiter-Glo cell vaibility assay; format: functional, cell-based; settings: GDM-1, 48 h; outline: as §1
[11] = Inhibition of granulocyte colony formation in human bone marrow cells at 0.1 to 20 uM incubated for 14 to 16 days by light microscopic analysis; format: toxicity, cell-based; settings: bone marrow cell, dose lower 0.1 µM, time lower 14 day, dose upper 20 µM, time upper 16 day
Outline: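 Isolated human bone marrow cells cultured in semisolid medium with increasing inhibitor concentrations; granulocyte (neutrophil) colonies counted by light microscopy after 15–16 days; triplicate means with SD; Student's t test versus solvent control.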

Kasumi 1 = experiment: Antiproliferative activity against human Kasumi 1 assessed as reduction in cell viability incubated for 48 hrs by CellTiter-Glo cell vaibility assay; format: functional, cell-based; settings: Kasumi 1, 48 h; outline: as §1

Chain of Induced myeloid leukemia cell differentiation protein Mcl-1 (Q07820 whole entry): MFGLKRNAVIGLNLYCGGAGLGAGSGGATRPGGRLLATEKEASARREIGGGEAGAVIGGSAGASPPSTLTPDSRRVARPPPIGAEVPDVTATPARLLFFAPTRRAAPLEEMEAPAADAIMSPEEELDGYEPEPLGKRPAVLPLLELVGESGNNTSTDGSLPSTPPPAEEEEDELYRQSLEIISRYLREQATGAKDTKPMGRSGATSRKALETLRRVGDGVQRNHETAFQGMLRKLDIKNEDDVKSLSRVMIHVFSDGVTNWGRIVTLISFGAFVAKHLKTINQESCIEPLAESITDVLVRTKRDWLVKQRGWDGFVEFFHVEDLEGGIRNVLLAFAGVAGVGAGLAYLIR

Which EC50 (MV4-11) does the source give for `CC1(C)CCC(CN2CCN(c3ccc(C(=O)NS(=O)(=O)c4ccc(NCC5CCOCC5)c([N+](=O)[O-])c4)c(Oc4cnc5[nH]ccc5c4)c3)CC2)=C(c2ccc(Cl)cc2)C1` [VENETOCLAX] here?
The EC50 was 100 nM.

And the EC50 (MOLM-13)?
Its EC50 is 100 nM.

What about the EC50 (HEL) of the same molecule?
Its EC50 is 3370 nM.

And the EC50 (HL-60)?
Its EC50 is 100 nM.

What about the EC50 [1] of the same molecule?
Its EC50 is 3900 nM.

And the EC50 (OCI-AML-3)?
Its EC50 is > 5000 nM.

And the EC50 (NCI-H69)?
Its EC50 is 3860 nM.

And the EC50 (THP-1)?
The EC50 was 820 nM.

And the EC50 (NCI-H345)?
Its EC50 is 1200 nM.

What about the Activity [2] of the same molecule?
Its Activity is “Toxic”.

What about the EC50 (MOLT-4) of the same molecule?
Its EC50 is > 5000 nM.

What about the EC50 (NCI-H1048) of the same molecule?
The EC50 was 2700 nM.

And the EC50 (SIG-M5)?
Its EC50 is 100 nM.

What about the EC50 (SKM-1) of the same molecule?
Its EC50 is 2530 nM.

And the EC50 [3]?
The EC50 was 1810 nM.

And the EC50 (NCI-H187)?
The EC50 was 850 nM.

What about the Ki [4] of the same molecule?
The Ki was > 444 nM.

What about the EC50 (SET-2) of the same molecule?
The EC50 was 3330 nM.

What about the EC50 [5] of the same molecule?
Its EC50 is > 5000 nM.

What about the EC50 [6] of the same molecule?
Its EC50 is > 5000 nM.

And the EC50 (DMS-79)?
Its EC50 is 4620 nM.

And the EC50 (NCI-H446)?
Its EC50 is 2400 nM.

And the EC50 (NOMO-1)?
The EC50 was > 5000 nM.

What about the EC50 (EOL1) of the same molecule?
Its EC50 is 100 nM.

What about the EC50 [7] of the same molecule?
Its EC50 is 40 nM.

And the EC50 (NCI-H211)?
The EC50 was 330 nM.

What about the EC50 (NCI-H1836) of the same molecule?
The EC50 was 5000 nM.

And the EC50 (NCI-H1417)?
Its EC50 is 4100 nM.

And the EC50 (OCI-AML-5)?
The EC50 was 110 nM.

And the EC50 [8]?
The EC50 was 3060 nM.

What about the EC50 (OCI-AML2) of the same molecule?
Its EC50 is 100 nM.

What about the EC50 [9] of the same molecule?
The EC50 was 1700 nM.

What about the EC50 (NCI-H889) of the same molecule?
The EC50 was 15 nM.

And the EC50 (KG-1)?
Its EC50 is 1200 nM.

What about the EC50 [10] of the same molecule?
Its EC50 is 4050 nM.

And the EC50 (ML-2)?
The EC50 was 100 nM.

And the EC50 (GDM-1)?
Its EC50 is 100 nM.

What about the Activity [11] of the same molecule?
The Activity was “Toxic”.

What about the EC50 (Kasumi 1) of the same molecule?
Its EC50 is 1000 nM.
